Results published in ChEMBL document CHEMBL2157885, “Synthesis of 1,5-diarylhaloimidazole analogs and their inhibitory activities against PGE₂ production from LPS-treated RAW 264.7 cells” (Bioorg Med Chem, 2012).

Experiments:
[1] = molecular target: T1, Prostaglandin G/H synthase 2 (Mus musculus, UniProt Q05769); assay: Inhibition of COX-2-induced PGE2 production in LPS-stimulated mouse Raw 264.7 cells preincubated for 1 hr before LPS challenge measured after 24 hrs by ELISA
T1 sequence (Q05769 whole entry): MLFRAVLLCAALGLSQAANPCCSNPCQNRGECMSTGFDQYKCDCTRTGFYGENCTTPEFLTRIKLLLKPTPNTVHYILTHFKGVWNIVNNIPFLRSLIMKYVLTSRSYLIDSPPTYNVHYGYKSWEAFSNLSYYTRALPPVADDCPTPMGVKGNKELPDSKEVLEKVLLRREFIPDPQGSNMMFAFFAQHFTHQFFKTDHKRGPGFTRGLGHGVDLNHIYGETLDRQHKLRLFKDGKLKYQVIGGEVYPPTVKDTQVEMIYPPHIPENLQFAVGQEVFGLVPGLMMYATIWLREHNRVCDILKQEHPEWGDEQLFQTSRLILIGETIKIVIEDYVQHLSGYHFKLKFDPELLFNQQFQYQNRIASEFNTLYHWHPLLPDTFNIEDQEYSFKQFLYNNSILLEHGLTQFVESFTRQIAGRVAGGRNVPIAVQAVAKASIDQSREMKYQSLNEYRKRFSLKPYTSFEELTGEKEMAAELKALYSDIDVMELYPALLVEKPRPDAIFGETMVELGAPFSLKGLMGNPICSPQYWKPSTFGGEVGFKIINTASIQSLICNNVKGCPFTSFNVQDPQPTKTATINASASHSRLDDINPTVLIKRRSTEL
Method in brief: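 RAW 264.7 cells (ATCC), cultured in DMEM with 10% FBS and 1% antibiotics at 37 °C under 5% CO₂, seeded at 2 × 10⁵ cells/well. 1 h compound pre-incubation preceded LPS addition and 24 h incubation. Medium PGE₂ quantified by ELISA; IC₅₀ reported from inhibition relative to basal and LPS-only controls.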

[2] = molecular target: T2, Prostaglandin G/H synthase 2 (Mus musculus) (UniProt Q05769); assay: Inhibition of COX-2-induced PGE2 production in LPS-stimulated mouse Raw 264.7 cells at 10 uM preincubated for 1 hr before LPS challenge measured after 24 hrs by ELISA
T2 sequence (whole entry): T1 sequence (Q05769 whole entry)
Method in brief: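 ATCC RAW 264.7 cells in DMEM with 10% FBS and 1% antibiotics, 37 °C, 5% CO₂, seeded at 2 × 10⁵ cells/well. Compound pre-incubated 1 h, then LPS added, 24 h further. PGE₂ in medium measured by ELISA. % inhibition = 100 × [1 − (treated + LPS − basal)/(LPS only − basal)]. Arithmetic means, n = 3.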

RAW264.7 [3] = assay: Cytotoxicity against LPS-stimulated mouse RAW264.7 cells by MTT assay; assay type: cell-based
Method in brief: (§1)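 Viability of ATCC RAW 264.7 cells, grown in DMEM with 10% FBS and 1% antibiotics at 37 °C under 5% CO₂, read by MTT assay with or without LPS at the compound concentrations used for the PGE₂ assay.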

RAW264.7 [4] = assay: Cytotoxicity against mouse RAW264.7 cells by MTT assay; assay type: cell-based; method in brief: as §1
[5] = Lipophilicity, log P of the compound; assay type: physicochemical; details: octanol/water
[6] = Dissociation constant, pKa of the compound; assay type: physicochemical

## CS(=O)(=O)c1ccc(-c2cncn2-c2ccc(F)cc2F)cc1
[1]
  IC50: 6520 nM
[2]
  inhibition: 84%
RAW264.7 [3]
  Activity: Non-toxic
RAW264.7 [4]
  Activity: Non-toxic

## CS(=O)(=O)c1ccc(-c2c(Br)ncn2-c2ccc(F)c(F)c2)cc1
[2]
  inhibition: 7%
RAW264.7 [3]
  Activity: Non-toxic
RAW264.7 [4]
  Activity: Non-toxic
[5]
  logP: 3.72

## CS(=O)(=O)c1ccc(-c2c(Br)nc(Br)n2-c2ccc(F)cc2F)cc1
[2]
  inhibition: 15%
RAW264.7 [3]
  Activity: Non-toxic
RAW264.7 [4]
  Activity: Non-toxic
[5]
  logP: 4.64

## CS(=O)(=O)c1ccc(-c2c(Cl)nc(Cl)n2-c2ccc(F)cc2F)cc1
[1]
  IC50: 550 nM
[2]
  inhibition: 98%
RAW264.7 [3]
  Activity: Non-toxic
RAW264.7 [4]
  Activity: Non-toxic
[6]
  pKa: 1.07
[5]
  logP: 3.64

## CS(=O)(=O)c1ccc(-c2cncn2-c2ccc(F)c(F)c2)cc1
RAW264.7 [3]
  Activity: Non-toxic
RAW264.7 [4]
  Activity: Non-toxic

## CS(=O)(=O)c1ccc(-c2cnc(I)n2-c2ccc(F)c(F)c2)cc1
[2]
  inhibition: 90%
RAW264.7 [3]
  Activity: Non-toxic
RAW264.7 [4]
  Activity: Non-toxic
[5]
  logP: 3.88

## CS(=O)(=O)c1ccc(-c2c(Cl)ncn2-c2ccc(F)c(F)c2)cc1
[2]
  inhibition: 56%
RAW264.7 [3]
  Activity: Non-toxic
RAW264.7 [4]
  Activity: Non-toxic

## CS(=O)(=O)c1ccc(-c2c(Cl)nc(Cl)n2-c2ccc(F)c(F)c2)cc1
[2]
  inhibition: 81%
RAW264.7 [3]
  Activity: Non-toxic
RAW264.7 [4]
  Activity: Non-toxic
[5]
  logP: 4.44

## CS(=O)(=O)c1ccc(-c2cnc(Cl)n2-c2ccc(F)cc2F)cc1
[2]
  inhibition: 42%
RAW264.7 [3]
  Activity: Non-toxic
RAW264.7 [4]
  Activity: Non-toxic

## CS(=O)(=O)c1ccc(-c2cnc(Br)n2-c2ccc(F)c(F)c2)cc1
[1]
  IC50: 580 nM
[2]
  inhibition: 99%
RAW264.7 [3]
  Activity: Non-toxic
RAW264.7 [4]
  Activity: Non-toxic
[6]
  pKa: 4.05
[5]
  logP: 3.7
